A short description of data set [1]: Toxicity in ip dosed albino mouse. The conditions noted are these: in vivo, read-out: ALD50. It counts as organism-based. The essentials:
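Acute lethal dose (ALD50) determined in albino mice of 15–25 g, given food pellets and water ad libitum. Compounds were dissolved in propylene glycol. The procedure followed a previously published method.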

Data set [2] concerns Rattus norvegicus. Briefly: Antiinflammatory activity in Charles Foster albino rat assessed as carrageenan-induced paw edema at 50 mg/kg, po administered 1 hr before carrageenan challenge measured after 3 hrs relative to control. Format: functional. Summed up:
(§1)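 Charles-Foster albino rats of either sex, pregnant females excluded, 70–95 days old, 120–175 g, food and water ad libitum. Groups of six. Compounds in propylene glycol given orally 1 h before 0.05 mL of 1% carrageenan in 0.9% saline, injected under the plantar aponeurosis of the right hind paw. Paw volume read by plethysmometer before and 3 h after injection. Inhibition (%) = (1 − Vt/Vc) × 100.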
In general terms: In the carrageenan paw model, swelling and tenderness develop within hours.

The subject of data set [3] is Mus musculus. Nature of the data set: Analgesic activity in albino mouse assessed as decrease in acetic acid-induced writhing at 50 mg/kg, ip administered 30 mins before acetic acid challenge measured after 1 hr relative to control. Format: functional. Also on record: scale not given: the % may be the effect or the level left. The conditions noted are these: route intraperitoneal. Summed up:
(§2)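 Mice of 15–25 g; compounds dissolved in propylene glycol. Acetic acid 0.5%, 0.25 mL/mouse, injected intraperitoneally 30 min after dosing. Mean number of writhes per group counted, and percent decrease versus control calculated after 60 min.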
A general note: An intraperitoneal irritant provokes the stretching counted in writhing tests.

In data set [4] the test system is Mus musculus. Nature of the data set: Analgesic activity in albino mouse assessed as decrease in acetic acid-induced writhing at 25 mg/kg, ip administered 30 mins before acetic acid challenge measured after 1 hr relative to control. It counts as functional. Also on record: scale not given: the % may be the effect or the level left. The conditions noted are these: route intraperitoneal. Summed up: as §2

Data set [5] deals with Mus musculus. Nature of the data set: Analgesic activity in albino mouse assessed as decrease in acetic acid-induced writhing at 100 mg/kg, ip administered 30 mins before acetic acid challenge measured after 1 hr relative to control. Format: functional. Set-up: scale not given: the % may be the effect or the level left. Conditions: route intraperitoneal. The essentials: as §2

For data set [6], the system named is Rattus norvegicus. Nature of the data set: Antiinflammatory activity in Charles Foster albino rat assessed as carrageenan-induced paw edema at 25 mg/kg, po administered 1 hr before carrageenan challenge measured after 3 hrs relative to control. It counts as functional. The essentials:
as §1

The subject of data set [7] is Rattus norvegicus. Briefly: Antiinflammatory activity in Charles Foster albino rat assessed as carrageenan-induced paw edema at 100 mg/kg, po administered 1 hr before carrageenan challenge measured after 3 hrs relative to control. Format: functional. Summed up:
as §1

With `COc1ccc2nc3ccccc3c(N3N=C(CBr)CC3=O)c2c1`, the LD50 in data set [1] is greater than 1000 mg/kg. The Activity in data set [2] is listed as 13.5%; in data set [3], 15.9%.
As for `O=C1CC(CBr)=NN1c1c2ccccc2nc2ccc(Br)cc12`, the LD50 in data set [1] was greater than 1000 mg/kg. The Activity is 17.1% in data set [2] and 13.6% in data set [3].
On to `COc1cc(Cl)c2nc3ccccc3c(N3N=C(CBr)CC3=O)c2c1`, for which the LD50 in data set [1] was greater than 1000 mg/kg. Besides, the Activity in data set [2] is reported as 18.6%; in data set [3], 16.3%.
Consider `COc1cc(Cl)c2nc3ccccc3c(N3N=C(C)CC3=O)c2c1`, for which, in data set [1], the LD50 was greater than 1000 mg/kg. For the same compound, the Activity in data set [2] is listed as 14.4%; in data set [3], 13.4%.
For `CC1=NN(c2c3ccccc3nc3c(Cl)cc(Cl)cc23)C(=O)C1`, in that order: greater than 1000 mg/kg, 17.6% and 14.7%.
As for `O=C1CC(CBr)=NN1c1c2ccccc2nc2ccccc12`, in data set [1], the LD50 was greater than 1000 mg/kg. The Activity is reported as 12.8% in data set [2] and 13.2% in data set [3].
In the case of `CC1=NN(c2c3ccccc3nc3ccccc23)C(=O)C1`, the LD50 in data set [1] is greater than 1000 mg/kg. Also, the Activity in data set [2] was 10.8%; in data set [3], 8.6%.
As to `CC1=NN(c2c3ccccc3nc3ccc(Cl)cc23)C(=O)C1`, in data set [1], the LD50 is greater than 1000 mg/kg. For the same compound, the Activity is 13.5% in data set [2] and 12.6% in data set [3].
For the compound `COc1ccc2nc3ccccc3c(N3N=C(C)CC3=O)c2c1`, the LD50 in data set [1] is greater than 1000 mg/kg. In addition, the Activity in data set [2] was found to be 11.5%; in data set [3] it was 10.8%.
As for `O=C1CC(CSc2nnc(-c3ccncc3)o2)=NN1c1c2ccccc2nc2c(Cl)cc(Cl)cc12`, in data set [1], the LD50 is greater than 1000 mg/kg. In addition, the Activity in data set [4] came out at 30.6%; in data set [5], 42.4%; in data set [6], 32.1%; in data set [2], 40.8%; in data set [3], 33.5%.
For the compound `COc1ccc2nc3ccccc3c(N3N=C(CSc4nnc(-c5ccncc5)o4)CC3=O)c2c1`, the LD50 in data set [1] was greater than 1000 mg/kg. For the same compound, the Activity in data set [2] was found to be 31.2%; in data set [3], 29.7%.
On to `O=C1CC(CSc2nnc(-c3ccncc3)o2)=NN1c1c2ccccc2nc2ccc(Br)cc12`, for which the LD50 in data set [1] is greater than 1000 mg/kg. The Activity in data set [2] is recorded as 31.5%; in data set [3], 28.8%.
Regarding `O=C1CC(CBr)=NN1c1c2ccccc2nc2c(Cl)cc(Cl)cc12`, the LD50 in data set [1] is greater than 1000 mg/kg. Also, the results for the Activity in data set [2] and in data set [3] were 20.7% and 18.6%, respectively.
For `O=C1CC(CSc2nnc(-c3ccncc3)o2)=NN1c1c2ccccc2nc2ccccc12`, in that order: greater than 1000 mg/kg, 24.1% and 25.9%.
For `O=C1CC(CSc2nnc(-c3ccncc3)o2)=NN1c1c2ccccc2nc2ccc(Cl)cc12`, the LD50 in data set [1] was greater than 1000 mg/kg. The results for the Activity in data set [2] and in data set [3] were 27.2% and 30.6%, respectively.
For `O=C1CC(CBr)=NN1c1c2ccccc2nc2ccc(Cl)cc12`, in that order: greater than 1000 mg/kg, 15.9% and 16.4%.
On the same counts, the results for `CC1=NN(c2c3ccccc3nc3ccc(Br)cc23)C(=O)C1` are greater than 1000 mg/kg, 12.6% and 12.9%.
For the compound `CC(=O)Oc1ccccc1C(=O)O` [ASPIRIN], the Activity in data set [7] stood at 60.8%; in data set [4], 30.2%; in data set [5] it was 59.3%; in data set [6] it was 30.25%.
For `CCCCC1C(=O)N(c2ccccc2)N(c2ccccc2)C1=O` [PHENYLBUTAZONE], in that order: 63.4%, 31%, 42.6% and 31.4%.

(Values after ChEMBL document CHEMBL1157867, “Synthesis of substituted acridinyl pyrazoline derivatives and their evaluation for anti-inflammatory activity” (Eur J Med Chem, 2010).)
